Measurements gathered from unrelated publications.
Dihydrofolate reductase: Dihydrofolate reductase (Bos taurus, UniProt P00376)
MAPK14: Mitogen-activated protein kinase 14 (MAPK14, Homo sapiens, UniProt Q16539)

| SMILES | target | effect on | mode | method | IC50 |
| --- | --- | --- | --- | --- | --- |
| COc1cc(C=O)cc(OC)c1O | Sucrase-isomaltase, intestinal (Si, Rattus norvegicus, UniProt P23739) | enzyme activity | inhibitor | absorbance | 1110 µM |
| COc1ccc(N2N=C(C(=O)c3ccc(Nc4cnccn4)cc3)SC2=C(C#N)C#N)cc1 | Dihydrofolate reductase | enzyme activity | inhibitor | – | 0.36 µM |
| c1ccc(-c2[nH]ccc2-c2ccnc3ccccc23)nc1 | MAPK14 | enzyme activity | inhibitor | ADP detection | > 30 µM |
| NC(=O)c1nnn(Cc2cc(Cl)c(C(=O)c3ccc(Cl)cc3)c(Cl)c2)c1N | 5-hydroxytryptamine receptor 1A (HTR1A, Homo sapiens, UniProt P08908) | cAMP | antagonist | – | 1.75 µM |
| CNCc1cc(-c2cc(O)ccc2OC(F)(F)F)ccc1F | Estrogen receptor (ESR1, Homo sapiens, UniProt P03372, D538G) | coactivator recruitment | – | TR-FRET | ~18 µM |
| COc1ccc(-n2nc(C(=O)c3ccc(Nc4cnccn4)cc3)sc2=N)cc1 | Dihydrofolate reductase | enzyme activity | inhibitor | – | 11.7 µM |
| c1ccc(-c2n[nH]cc2-c2ccncn2)nc1 | MAPK14 | enzyme activity | inhibitor | ADP detection | 1.5 µM |
| CC(C)(C)NS(=O)(=O)c1cccc(C(=O)N2CC3(CCC4(CC4)CC3)c3cc(NS(C)(=O)=O)ccc32)c1 | Kinesin-like protein KIFC1 (KIFC1, Homo sapiens, UniProt Q9BW19) | ATPase activity | inhibitor | – | > 100 µM |
| c1ccc(Cc2[nH]nc(-c3ccccn3)c2-c2ccnc3ccccc23)cc1 | MAPK14 | enzyme activity | inhibitor | ADP detection | 5.2 µM |
| CC(=O)C1=NN(c2ccccc2)C(=C(C#N)C(=O)c2ccc(Nc3cnccn3)cc2)S1 | Dihydrofolate reductase | enzyme activity | inhibitor | – | 1.95 µM |
| Oc1ccccc1-c1n[nH]cc1-c1ccnc2ccccc12 | MAPK14 | enzyme activity | inhibitor | ADP detection | 0.73 µM |
| Cc1cc(O)c(-c2ccc([C@@H](C)CN(C)C)cc2)c2c1[nH]c(=O)c1sccc12 | Cyclin-dependent kinase 14, with cyclin Y (CDK14, Homo sapiens, UniProt O94921) | enzyme activity | inhibitor | – | > 1 µM |
